One may read the IC50 as the midpoint of a concentration-inhibition curve. High values mean lower potency, low ones higher potency.

Among the data in ChEMBL document CHEMBL1156663, “11-Hydroxymonocerin from the plant endophytic fungus Exserohilum rostratum” (J Nat Prod, 2008) are Activity and IC50 values, retold here.

For assay [1], the system named is HepG2. Nature of the assay: Cytotoxicity against human HepG2 cells at 20 ug/mL by MTT assay. Type of assay: functional, cell-based. (In general: Formazan colour is commonly taken as a measure of viable cells.)
Assay [2] relates to KATO3. The assay is described as follows: Cytotoxicity against human KATO3 cells at 20 ug/mL by MTT assay. Format: functional, cell-based.
Assay [3] deals with BT-474. Nature of the assay: Cytotoxicity against human BT474 cells at 20 ug/mL by MTT assay. Format: functional, cell-based.
For assay [4], the system named is CHAGO. The assay is described as follows: Cytotoxicity against human CHAGO cells at 20 ug/mL by MTT assay. Type of assay: functional, cell-based.
The subject of assay [5] is SW-620. Nature of the assay: Cytotoxicity against human SW620 cells at 20 ug/mL by MTT assay. Type of assay: functional, cell-based.
For assay [6], the system named is Plasmodium falciparum. Nature of the assay: Antimalarial activity against multidrug-resistant Plasmodium falciparum K1. Type of assay: functional, organism-based. In short, it runs like this:
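In vitro microculture radioisotope assay against P. falciparum K1 (multidrug-resistant), parasites maintained in continuous culture; IC50 determined, dihydroartemisinin run as positive control.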

For the compound `CC[C@@H](O)[C@@H]1C[C@@H]2OC(=O)c3c(cc(OC)c(OC)c3O)[C@@H]2O1`, the Activity result in assay [1], in assay [2], in assay [3], in assay [4] and in assay [5] was “Not toxic” in each case. Besides, in assay [6], the midpoint of inhibition, the IC50, lay at 7.7 µM.
In the case of `CC[C@@H](OC(C)=O)[C@@H]1C[C@@H]2OC(=O)c3c(cc(OC)c(OC)c3OC(C)=O)[C@@H]2O1`, the Activity entry in assay [1], in assay [2], in assay [3], in assay [4] and in assay [5] was “Not toxic” each time. The IC50 in assay [6] was 9.1 µM.
On to `CCC[C@H]1C[C@H]2OC(=O)c3c(cc(OC)c(OC)c3O)[C@H]2O1` [MONOCERIN], for which the Activity entry in assay [1], in assay [2], in assay [3], in assay [4] and in assay [5] was “Not toxic” each time. For the same compound, the half-inhibitory concentration (IC50) in assay [6] was 0.68 µM.
On to `CCC[C@@H]1C[C@@H]2OC(=O)c3c(cc(OC)c(OC)c3OC(C)=O)[C@@H]2O1`, for which the Activity result in assay [1], in assay [2], in assay [3], in assay [4] and in assay [5] was “Not toxic” throughout. Also, in assay [6], the IC50 was 0.82 µM.
